The subject of one experiment is zebrafish embryos. To be noted: for CE (effective concentration to cause no-eyes phenotype): zebrafish embryos.
For the next experiment, the target named is GSK3β (Homo sapiens, UniProt P49841). In words: Kinase profiling. In kind it is biochemical, mammalian. Conditions: 5 μM 3F8 in 1% DMSO; panel of 22 kinases.
Experiment [1] has as its system β-catenin–TCF activity in 293T cells. Briefly: In vitro β-catenin–TCF assay. It counts as cell-based. Conditions: 4 μM 3F8 added to the medium, 18 h. In short, it runs like this:
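293T cells in 24-well plates were transfected with 200 ng superTOPflash reporter plasmid plus 20 ng Renilla luciferase (RLTK) control plasmid. Test compound was added 24 h after transfection and left for 18 h. Cell extracts were assayed sequentially for firefly and Renilla luciferase in a dual-luciferase system, and firefly readings were normalized to Renilla.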

Sequence of GSK3β (P49841 whole entry): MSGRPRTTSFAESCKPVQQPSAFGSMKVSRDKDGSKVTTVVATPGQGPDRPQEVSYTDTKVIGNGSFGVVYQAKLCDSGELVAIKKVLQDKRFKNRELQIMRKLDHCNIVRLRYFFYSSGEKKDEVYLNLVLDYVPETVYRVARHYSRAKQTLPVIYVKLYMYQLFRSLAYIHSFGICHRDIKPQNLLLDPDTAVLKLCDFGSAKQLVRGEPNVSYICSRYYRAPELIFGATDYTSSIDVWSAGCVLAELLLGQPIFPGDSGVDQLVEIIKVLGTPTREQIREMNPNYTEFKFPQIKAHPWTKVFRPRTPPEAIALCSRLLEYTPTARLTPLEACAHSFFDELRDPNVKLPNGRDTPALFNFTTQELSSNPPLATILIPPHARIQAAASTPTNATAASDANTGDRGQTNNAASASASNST

Consider `COC(=O)c1ccc[cH-]1.O=C1NC(=O)c2c1c1cccnc1c1[n-]c3c(Br)cc(O)cc3c21.[CH+]=O.[Ru]` [GSK-3 inhibitor XV, reference compound], for which, in the experiment on zebrafish embryos, the “CE (effective concentration to cause no-eyes phenotype)” value worked out at 1 µM.

For `CCc1nc2c(c3cc(OC)c(OC)cc13)C(=O)NC2=O` [3F8, 5-ethyl-7,8-dimethoxy-1H-pyrrolo[3,4-c]-isoquinoline-1,3-(2H)-dione], the “inhibition of GSK3β activity” value against GSK3β stood at 91%. Moreover, in experiment [1], the “luciferase read out increase (superTOPflash)” value is reported as “approximately 15 fold”. Further, in the experiment on zebrafish embryos (2 days of treatment, washed out, scored by 5 dpf), the “no-eyes embryos that developed a forebrain and eyes after removal of compound” value came out at 22%. Further, the “concentration giving no-eyes phenotype in all embryos” value with zebrafish embryos (treated at the 2-cell stage) came out at 3.75 µM. The “concentration required for effect on brain development” value in the experiment with zebrafish embryos (treated at the 2-somite stage (after gastrulation), no effect at highest dose) was above 75 µM. In addition, the “concentration required for no-eyes phenotype” value in the experiment with zebrafish embryos (treated at the shield stage) came out at 11.25 µM. Moreover, the “CE (effective concentration to cause no-eyes phenotype)” value in the experiment with zebrafish embryos came to 7.5 µM.

The values above are taken from PMC2861480 (Molecular bioSystems, 2009).
